Data: ChEMBL document CHEMBL1148639, “A novel series of potent and selective PDE5 inhibitors with potential for high and dose-independent oral bioavailability” (J Med Chem, 2006)
Values after ≈ are worked out from the molar mass of the structure shown.

Tests used:
[1] = Ratio of secretory flux to absorptive flux in human Caco-2 cell; assay type: ADME, cell-based
Outline: (§1)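 Human Caco-2 monolayers were used. Papp = amount transported/(time × surface area × initial concentration). Compounds were tested at 25 µM unless stated otherwise. Efflux ratio = secretory flux ÷ absorptive flux.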

[2] = Apparent permeability in human Caco-2 cell at 25 uM; assay type: ADME, cell-based; outline: as §1
[3] = target: T1, cGMP-specific 3',5'-cyclic phosphodiesterase (Homo sapiens, UniProt O76074)
[4] = Selectivity for human PDE5 over canine retinal PDE6
Outline: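 Ratio of IC50s for PDE5 from human corpus cavernosum and cone PDE6 from canine retina. PDE6 came from the 100 000g supernatant of retina homogenate, purified by anion exchange with a NaCl gradient. Activity was read by scintillation proximity assay with cGMP (3:1 unlabeled:3H) at about 1/3 Km, so IC50 = Ki. Buffer was 20 mM Tris-HCl pH 7.4, 5 mM MgCl2 and 1 mg/mL BSA. Incubation ran 30-60 min at 30 °C, keeping turnover below 30%. PDE5 curves spanned 1 nM-10 µM.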

[5] = Distribution coefficient, logD of the compound; assay type: physicochemical; conditions: octanol/water
[6] = Volume of distribution in dog at 0.5 mg/kg; assay type: ADME, organism-based, Canis lupus familiaris; set-up: dose 0.5 mg/kg; conditions: in vivo, read-out: Vdss
Outline: (§2)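 Compound was given intravenously to dogs. Pharmacokinetic parameters, including plasma protein binding, are means of n = 2 animals.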

[7] = Clearance in dog at 0.5 mg/kg; assay type: ADME, organism-based, Canis lupus familiaris; set-up: dose 0.5 mg/kg; conditions: in vivo; outline: as §2
[8] = Plasma protein binding in dog at 0.5 mg/kg; assay type: ADME, organism-based, Canis lupus familiaris; set-up: dose 0.5 mg/kg; conditions: read-out: PPB (converted); outline: as §2
physchem = conditions: octanol/water, pH 7.4
[9] = Stability in dog liver microsome; assay type: ADME, Canis lupus familiaris; conditions: liver microsomes, read-out: Stability
[10] = Solubility at pH 7.6; assay type: physicochemical; conditions: buffer
Outline: (§3)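 Solid was removed by filtration (with filter-binding check) or double centrifugation. The pH of the soluble fraction was measured, and the solution was diluted in mobile phase and quantified by HPLC or MS. Bulk form was checked by microscopy.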

[11] = Half life in dog at 0.5 mg/kg; assay type: ADME, organism-based, Canis lupus familiaris; set-up: dose 0.5 mg/kg; conditions: in vivo; outline: as §2
[12] = Solubility at pH 7.3; assay type: physicochemical; conditions: buffer; outline: as §3
[13] = Tmax in dog at 0.5 mg/kg; assay type: ADME, organism-based, Canis lupus familiaris; set-up: dose 0.5 mg/kg; conditions: in vivo
[14] = Oral bioavailability in dog at 0.5 mg/kg; assay type: ADME, organism-based, Canis lupus familiaris; conditions: in vivo
[15] = Oral bioavailability in human; assay type: ADME, organism-based; conditions: in vivo
[16] = target: T1, cGMP-specific 3',5'-cyclic phosphodiesterase; remark: listed apart in the source
[17] = Solubility at pH 7.4; assay type: physicochemical; conditions: buffer; outline: as §3
[18] = Solubility at pH 6.95; assay type: physicochemical; conditions: buffer; outline: as §3

In the case of `CCCc1nn(C)c2c(=O)[nH]c(-c3cc(C(=O)CN4CCOCC4)ccc3OCC)nc12`, the efflux ratio [1] is reported as 0.8, the Papp at 25 µM [2] is reported as 33 ×10⁻⁶ cm/s and the IC50 [3] is reported as 1.7 nM.

`CCCOc1ncc(C(C)=O)cc1-c1nc(O)c2nn(Cc3nccn3C)c(CC)c2n1` showed an IC50 [3] of 2.7 nM and a Selectivity ratio [4] of 58.

`CCCOc1ncc(C(C)=O)cc1-c1nc2c(CC)n(C3CCN(CC)CC3)nc2c(=O)[nH]1` gave an IC50 [3] of 13 nM.

`CCCOc1ncc(C(C)=O)cc1-c1nc(O)c2nn(C3CCNCC3)c(CC)c2n1` showed a Selectivity ratio [4] of 53.

In the case of `CCCCOc1ncc(C(C)=O)cc1-c1nc(O)c2nn(C3CCN(C)CC3)c(CC)c2n1`, the Selectivity ratio [4] is reported as 77.

Compound `CCCOc1ncc(C(C)=O)cc1-c1nc(O)c2nn(C3CCN(C)CC3)c(CC)c2n1` has a Selectivity ratio [4] of 37.

Work on `CCCCOc1ncc(C(C)=O)cc1-c1nc2c(CC)n(C3CN(C)C3)nc2c(=O)[nH]1` yielded an IC50 [3] of 6.4 nM.

Compound `CCCCOc1ncc(C(C)=O)cc1-c1nc2c(CC)n(C3CCNCC3)nc2c(=O)[nH]1` has an IC50 [3] of 18 nM.

Work on `CCCOc1ncc(C(C)=O)cc1-c1nc(O)c2nn(C3CN(C)C3)c(CCC)c2n1` yielded a logD [5] of 1.5, an IC50 [3] of 14.7 nM and a Selectivity ratio [4] of 30.

In the case of `CCCOc1ncc(C(C)=O)cc1-c1nc2c(CC)n(C3CCN(C)CC3)nc2c(=O)[nH]1`, the IC50 [3] is reported as 12 nM.

`CCCCOc1ncc(C(C)=O)cc1-c1nc2c(CC)n(C3CCN(CC)CC3)nc2c(=O)[nH]1` gave a Vd [6] of 22 L/kg, an efflux ratio [1] of 1 and a clearance [7] of 38 mL/min/kg. For the same compound, the fraction unbound [8] was 0.4, the Papp at 25 µM [2] was 53 ×10⁻⁶ cm/s and the IC50 [3] was 3.6 nM. The logD (physchem) was 1.8, the half-life [9] was greater than 2 h and the solubility [10] was 1100 µg/mL (≈ 2360 µM). For the same compound, the half-life [11] was 6.7 h.

Compound `CCCOc1ncc(C(C)=O)cc1-c1nc(=O)c2nn(C3CNC3)c(CCC)c2[nH]1` has a logD [5] of 0.6, an IC50 [3] of 18.2 nM and a Selectivity ratio [4] of 26.

With `CCCCOc1ncc(C(C)=O)cc1-c1nc(O)c2nn(C3CCN(CC)CC3)c(CC)c2n1` the Selectivity ratio [4] was 350.

In the case of `CCCOc1ncc(C(C)=O)cc1-c1nc2c(CC)n(C3CN(C(C)C)C3)nc2c(=O)[nH]1`, the Vd [6] is reported as 7.8 L/kg, the efflux ratio [1] is reported as 0.5 and the solubility [12] is reported as 170 µg/mL (≈ 388 µM). For the same compound, the clearance [7] was 13 mL/min/kg, the Tmax [13] was 1.9 h and the fraction unbound [8] was 0.34. For the same compound, the Papp at 25 µM [2] was 28 ×10⁻⁶ cm/s, the IC50 [3] was 5.2 nM and the logD (physchem) was 2.5. It also gave a half-life [9] greater than 2 h, a bioavailability [14] of 91% and a half-life [11] of 7.2 h.

`CCc1c2nc(-c3cc(C(C)=O)cnc3OCC(C)C)nc(O)c2nn1C1CN(C)C1` showed a Selectivity ratio [4] of 84.

For `CCCCOc1ncc(C(C)=O)cc1-c1nc(O)c2nn(C3CN(C)C3)c(CC)c2n1`, the Selectivity ratio [4] was 43.

With `CCCOc1ncc(C(C)=O)cc1-c1nc(O)c2nn(C3CCN(CC)CC3)c(CC)c2n1` the Selectivity ratio [4] was 18.

Work on `CCCCOc1ncc(C(C)=O)cc1-c1nc2c(CC)n(C3CCN(C)CC3)nc2c(=O)[nH]1` yielded an IC50 [3] of 9.1 nM.

In the case of `CCCCOc1ncc(C(C)=O)cc1-c1nc(O)c2nn(C3CCNCC3)c(CC)c2n1`, the Selectivity ratio [4] is reported as 57.

`CCc1c2nc(-c3cc(S(=O)(=O)N4CCN(CC)CC4)cnc3OCCOC)[nH]c(=O)c2nn1Cc1ccccn1` gave a bioavailability [15] of 45% and an IC50 [3] of 1.3 nM.

Work on `CCc1c2nc(-c3cc(C(C)=O)cnc3OCCOC)nc(O)c2nn1CCN1CCOCC1` yielded an IC50 [3] of 53 nM and a Selectivity ratio [4] of 58.

`CCCCOc1ncc(C(C)=O)cc1-c1nc(O)c2nn(C3CNC3)c(CC)c2n1` gave a Selectivity ratio [4] of 29.

`CCCCOc1ncc(C(C)=O)cc1-c1nc(O)c2nn(C3CN(CC)C3)c(CC)c2n1` gave a Selectivity ratio [4] of 153.

`CCCCOc1ncc(C(C)=O)cc1-c1nc2c(CC)n(C3CN(CC)C3)nc2c(=O)[nH]1` gave a Vd [6] of 13.4 L/kg, an efflux ratio [1] of 0.9 and an IC50 [16] of 5.5 nM. The clearance [7] was 17.5 mL/min/kg, the Tmax [13] was 1.4 h and the fraction unbound [8] was 0.38. For the same compound, the Papp at 25 µM [2] was 30 ×10⁻⁶ cm/s, the IC50 [3] was 5.5 nM and the logD (physchem) was 2.8. It also gave a half-life [9] of 1.58 h, a bioavailability [14] of 76% and a half-life [11] of 9 h. The solubility [17] was 390 µg/mL (≈ 889 µM).

For `CCCOc1ncc(C(C)=O)cc1-c1nc2c(CC)n(C3CNC3)nc2c(=O)[nH]1`, the logD [5] was 0.3 and the IC50 [3] was 34 nM.

Compound `CCc1c2nc(-c3cc(C(C)=O)cnc3OCC(C)C)[nH]c(=O)c2nn1C1CN(C)C1` has an IC50 [3] of 8.2 nM.

`CCCOc1ncc(C(C)=O)cc1-c1nc(=O)c2nn(C3CNC3)c(CC)c2[nH]1` showed a Selectivity ratio [4] of 55.

`CCCOc1ncc(C(C)=O)cc1-c1nc2c(CC)n(C3CN(C)C3)nc2c(=O)[nH]1` showed a logD [5] of 1.2 and an IC50 [3] of 9.5 nM.

For `CCCOc1ncc(C(C)=O)cc1-c1nc2c(CC)n(C3CN(CC)C3)nc2c(=O)[nH]1`, the IC50 [3] was 7.1 nM.

For `CCCOc1ncc(C(C)=O)cc1-c1nc2c(CC)n(C3CCNCC3)nc2c(=O)[nH]1`, the IC50 [3] was 7 nM.

In the case of `CCCCOc1ncc(C(C)=O)cc1-c1nc2c(CC)n(CCN3CCOCC3)nc2c(=O)[nH]1`, the solubility [12] is reported as less than 10 µg/mL, the Papp at 25 µM [2] is reported as 37 ×10⁻⁶ cm/s and the IC50 [3] is reported as 2.6 nM. It also gave a half-life [9] greater than 2 h.

`CCCOc1ncc(C(C)=O)cc1-c1nc(O)c2nn(C3CN(C(C)C)C3)c(CC)c2n1` showed a Selectivity ratio [4] of 60.

`CCCCOc1ncc(C(C)=O)cc1-c1nc(O)c2nn(Cc3nccn3C)c(CC)c2n1` gave an efflux ratio [1] of 1.6, a solubility [18] of 6 µg/mL (≈ 13.3 µM) and a Papp at 25 µM [2] of 5 ×10⁻⁶ cm/s. It also gave an IC50 [3] of 0.9 nM, a logD (physchem) of 2.6 and a half-life [9] greater than 2 h. It also gave a Selectivity ratio [4] of 142.

Compound `CCCc1nn(C)c2c(=O)[nH]c(-c3cc(C(C)=O)ccc3OCC)nc12` has an efflux ratio [1] of 0.7, a Papp at 25 µM [2] of 43 ×10⁻⁶ cm/s and an IC50 [3] of 17 nM.

Work on `CCCOc1ncc(C(C)=O)cc1-c1nc(O)c2nn(C3CN(C)C3)c(CC)c2n1` yielded a Selectivity ratio [4] of 69.

In the case of `CCCOc1ncc(C(C)=O)cc1-c1nc(O)c2nn(C3CN(CC)C3)c(CC)c2n1`, the Selectivity ratio [4] is reported as 61.

For `CCCCOc1ncc(C(C)=O)cc1-c1nc2c(CC)n(C3CNC3)nc2c(=O)[nH]1`, the IC50 [3] was 21 nM.
